The values that follow come from ChEMBL document CHEMBL1154791, “Constituents of Polyalthia longifolia var. pendula” (J Nat Prod, 2009).

In one test the test system is A549. Put plainly: Cytotoxicity against human A549 cells after 72 hrs by MTT assay. In kind it is functional, cell-based. In outline:
(§1)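 Cells grown in RPMI1640 with 10% FBS, penicillin and streptomycin; log-phase cells seeded per well (MCF-7 1.0 × 10^4; A549 4.5 × 10^3). After 24 h, exposed to various concentrations for 72 h.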

The test system of a further test is MCF7. Put plainly: Cytotoxicity against human MCF7 cells after 72 hrs by MTT assay. The class given is functional, cell-based. In a few lines:
as §1

On to `CC1=CCC[C@@H]2[C@@](C)(CC/C(C=O)=C\C(=O)O)[C@H](C)CC[C@@]12C`, for which the IC50 with A549 (Homo sapiens, A549, 72 h, read-out: IC50) was determined as 3.1 µM; in the test with MCF7 (Homo sapiens, MCF7, 72 h, read-out: IC50), 3.7 µM.
As to `CC1=CC(=O)C[C@@H]2[C@@](C)(CC/C(C)=C\C(=O)O)[C@H](C)CC[C@@]12C`, the IC50 result with A549 (a549) and in the test on MCF7 (mcf7) was “Not Active” throughout.
As to `CC1=CCC[C@@H]2[C@@](C)(CC/C(=C\C(=O)O)CO)[C@H](C)C[C@H](O)[C@@]12C`, the IC50 result in the test on A549 (a549) and in the test with MCF7 (mcf7) was “Not Active” in each case.
With `C=C1CCC[C@@H]2[C@@](C)(CC/C(=C\C(=O)O)CO)[C@H](C)C[C@H](O)[C@@]12C`, the IC50 entry in the test with A549 (a549) and in the test on MCF7 (mcf7) was “Not Active” throughout.
For `COc1cc2c(cc1OC)[C@@H]1Cc3ccc(O)c(O)c3C(=O)N1CC2`, the IC50 result with A549 (a549) and in the test on MCF7 (mcf7) was “Not Active” each time.
In the case of `COc1cc2c(cc1OC)[C@@H]1Cc3cc(O)cc(OC)c3C(=O)N1CC2`, the IC50 result in the test with A549 (a549) and with MCF7 (mcf7) was “Not Active” each time.
Consider `C[C@@H]1CC[C@]2(C)[C@H](CCC[C@]23CO3)[C@@]1(C)CC/C(=C\C(=O)O)CO`, for which the IC50 entry in the test with A549 (a549) and in the test on MCF7 (mcf7) was “Not Active” throughout.
With `COc1cc2c(cc1OC)[C@@H]1Cc3ccc(O)c(OC)c3C(=O)N1CC2`, the IC50 result in the test with A549 (a549) and in the test on MCF7 (mcf7) was “Not Active” in each case.
Regarding `COc1cc2c(cc1O)[C@@H]1Cc3cc(O)c(OC)cc3C(=O)N1CC2`, the IC50 result in the test with A549 (a549) and with MCF7 (mcf7) was “Not Active” throughout.
`COc1cc2c(cc1OC)[C@@H]1Cc3cc(O)c(OC)c(OC)c3C(=O)N1CC2`: the IC50 entry in the test with A549 (a549) and in the test with MCF7 (mcf7) was “Not Active” throughout.
Consider `COc1cc2c(cc1O)[C@@H]1Cc3cc(OC)c(O)c(OC)c3C(=O)N1CC2`, for which the concentration for half-maximal inhibition (IC50) entry in the test with A549 (a549) and with MCF7 (mcf7) was “Not Active” in each case.
Consider `CCCCC/C=C\C/C=C\CCCCCCCC(=O)OCC(O)CO` (stereo not given), for which the IC50 entry in the test with A549 (a549) and in the test with MCF7 (mcf7) was “Not Active” each time.
Consider `COc1cc2c(cc1OC)[C@@H]1Cc3ccc(OC)c(OC)c3C(=O)N1CC2`, for which the IC50 result in the test on A549 (a549) and in the test on MCF7 (mcf7) was “Not Active” each time.
Turning to `COc1c(O)cc2c(c1OC)-c1nccc(C)c1C2=O` [DARIENINE], the IC50 result in the test on A549 (a549) and in the test with MCF7 (mcf7) was “Not Active” in each case.
As for `COc1cc(/C=C/C(=O)NCCc2ccc(O)c(O)c2)ccc1O` [N-TRANS-FERULOYLDOPAMINE], the concentration for half-maximal inhibition (IC50) entry with A549 (a549) and in the test on MCF7 (mcf7) was “Not Active” each time.
